Article PMC3295204 (Journal of Medicinal Chemistry, 2012)

Legend:
[1] = Cell viability; format: cell-based, human; settings: human, PC-3 cells (androgen-independent prostate cancer cell line)
[2] = Cell viability; format: cell-based; settings: human, LNCaP cells (androgen-dependent prostate cancer cell line)
[3] = Cell viability; format: cell-based; settings: human, PWR-1E cells (normal prostatic epithelia cell line)
[4] = biological target: T1, progesterone receptor (PR) (Homo sapiens, UniProt P06401); experiment: TR-FRET SRC1-4 coactivator displacement from progesterone-PR complex; format: biochemical; settings: AR vs PR
T1 sequence (P06401 679-933 limits assumed): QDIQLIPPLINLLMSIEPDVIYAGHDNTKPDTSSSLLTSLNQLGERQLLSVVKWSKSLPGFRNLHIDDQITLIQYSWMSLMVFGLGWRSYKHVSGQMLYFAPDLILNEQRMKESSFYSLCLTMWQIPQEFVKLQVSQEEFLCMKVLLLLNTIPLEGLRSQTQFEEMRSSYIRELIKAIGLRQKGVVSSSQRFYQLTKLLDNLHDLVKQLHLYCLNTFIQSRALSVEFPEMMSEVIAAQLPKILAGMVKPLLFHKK
Method in brief: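 TR-FRET coactivator-recruitment assay with LBD and Tb anti-GST antibody. Agonist was set at its EC80 from a prior agonist-mode run: DHT for AR-LBD (test compound 100 μM–45 nM), progesterone for PR (100–1 μM). Buffer had 1% DMSO, 5 mM DTT and 0.01% Triton X-100; incubation was 2–4 h at RT in the dark. […] Two experiments in triplicate.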

[5] = tested on: LNCaP cells; experiment: Hormone-dependent cell proliferation in androgen-deprived LNCaP cells; format: cell-based, human
Method in brief: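 LNCaP cells were androgen-deprived for 48 h in phenol red-free RPMI with 10% charcoal-stripped FBS. They were seeded at 2 × 10^4 cells/mL in triplicate and treated with test compound ± 0.1 nM DHT (0.1% DMSO final), with a vehicle control. Media and treatments were renewed every second day after two PBS washes. Proliferation was read by AlamarBlue at 5 days. Two independent experiments, SEM n = 6.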

[6] = tested on: PSA secretion (AR signaling) in LNCaP cells; experiment: Secreted PSA ELISA in LNCaP cells; format: cell-based, human
Method in brief: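 Media were renewed every second day, and supernatants collected at day 5 for human PSA sandwich ELISA: sample 2 h at RT, HRP-conjugate antibody 2 h at RT, TMB 30 min, then 2 N H2SO4 stop. OD 450 minus 540 nm was interpolated from a standard curve. Two experiments, SEM n = 4.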

[7] = tested on: PC-3 cells; experiment: Cell viability; format: cell-based, human; settings: PC-3, 50 μM, 24 h

| Compound | viability at 24 h, 50 µM [1] [%] | viability at 24 h, 50 µM [2] [%] | viability at 24 h, 50 µM [3] [%] | binding selectivity for AR over PR [4] | tolerability in LNCaP cells ([5]; 5 days of treatment at 10 and 20 μM) | effect on DHT-treated cell count ([5]; 5 days, 10 and 20 μM, 0.1 nM DHT) | effect on CPA partial agonist activity (secreted PSA) ([6]; 10 μM, androgen-deprived LNCaP) | effect on DHT-induced PSA secretion ([6]; LNCaP, ELISA) | agonist activity (PSA without hormone stimulation) ([6]; androgen-deprived LNCaP, tested concentrations) | cell viability [7] |
| --- | --- | --- | --- | --- | --- | --- | --- | --- | --- | --- |
| O=C(N/N=C/c1cc(Br)ccc1O)c1cc2ccccc2cc1O [Compound 4] | 50 to 60 | 50 to 60 | 50 to 60 | approximately 2 fold |  |  |  |  |  |  |
| COc1cc(/C=N/NC(=O)c2cc3c(ccc4ccccc43)o2)cc(OC)c1O [Compound 5] |  |  |  | comparable affinity | well-tolerated | specific reduction in DHT-treated cell count | antagonize CPA partial agonist activity | reduce DHT-induced PSA secretion in a dose–response fashion | no detectable agonist or partial agonist activity |  |
| CC(=O)O[C@]1(C(C)=O)CC[C@H]2[C@@H]3C=C(Cl)C4=CC(=O)[C@@H]5C[C@@H]5[C@]4(C)[C@H]3CC[C@@]21C [CPA, cyproterone acetate, reference compound] |  |  |  |  |  |  |  |  |  | minor effect |
